Measured values of several laboratories.
Lines come from different studies, so protocols differ.
SLC10A2: Ileal sodium/bile acid cotransporter (SLC10A2, Homo sapiens, UniProt Q12908)
Methionyl-tRNA synthetase, putative: Methionyl-tRNA synthetase, putative (Trypanosoma brucei brucei, UniProt Q38C91)
BRD9: Bromodomain-containing protein 9 (BRD9, Homo sapiens, UniProt Q9H8M2)
ACVR2A: Activin receptor type-2A (ACVR2A, Homo sapiens, UniProt P27037)
CDKL3: Cyclin-dependent kinase-like 3 (CDKL3, Homo sapiens, UniProt Q8IVW4)

| SMILES | target | assay | test system | setting | measurement | value |
| --- | --- | --- | --- | --- | --- | --- |
| CCCCOc1cc(C(=O)NCCN(CC)CC)c2ccccc2n1 | SLC10A2 | transporter uptake, inhibitor, radiometric |  | 1 mM | inhibition | 68.8% |
| O=C(Cc1cc(Cl)cc(Cl)c1)N1CCCC(c2nc3cc(Cl)c(Cl)cc3[nH]2)C1 (centres unmarked) | Methionyl-tRNA synthetase, putative | thermal stability, DSF |  | 100 µM | ΔTm | 7 °C |
| COc1cc2ncnc(Nc3ccc(F)c(Cl)c3)c2cc1OCCCN1CCOCC1 | SLC10A2 | transporter uptake, inhibitor, radiometric |  | 1 mM | inhibition | < 10% |
| COC(=O)c1ccc(N2CCN(C)CC2)c(NC(=O)c2cccc(OC)c2)c1 | WD repeat-containing protein 5 (WDR5, Homo sapiens, UniProt P61964) | thermal stability, DSF |  | 100 µM | ΔTm | 8.4 °C |
| Nc1ccn([C@H]2C[C@H](O)[C@@H](COP(=O)(O)OP(=O)(O)OP(=O)(O)O)O2)c(=O)n1 | DNA polymerase lambda (POLL, Homo sapiens, UniProt Q9UGP5) | enzyme activity, substrate |  |  | Km | 0.016 µM |
| Cc1cnc(Nc2ccc(OCCN3CCCC3)cc2)nc1Nc1cccc(S(=O)(=O)NC(C)(C)C)c1 | BRD9 | thermal stability, DSF |  | 10 µM | ΔTm | 0.58 °C |
| Cn1c2c(c3ccc(Cl)c(Cl)c31)C(C#N)C1(CCCC1)NC2=O (centres unmarked) | ACVR2A | thermal stability, DSF |  | 10 µM | ΔTm | 0 °C |
| CC(=O)N[C@H]1CSSC[C@@H](C(=O)N[C@@H](Cc2c[nH]c3ccccc23)C(N)=O)NC(=O)[C@@H](Cc2ccccc2)NC(=O)[C@H](CCCNC(=N)N)NC1=O | Melanocortin receptor 5 (MC5R, Homo sapiens, UniProt P33032) | cAMP, agonist | HEK293 | 3 min | Emax | 0% |
| COc1cc(Cl)c(C(=O)N[C@@H](CN[C@H]2CC[C@@H](N)CC2)Cc2ccc(C#N)cc2)cc1-c1ccc(CN[C@H](C)c2ccc(C)cc2)o1 | CDKL3 | enzyme activity, inhibitor |  | 1 µM | remaining activity | 95% |
| Cc1ccc(C(=O)Nc2ccc(CN3CCN(C)CC3)c(C(F)(F)F)c2)cc1C#Cc1cnc2cccnn12 | Serine/threonine-protein kinase 35 (STK35, Homo sapiens, UniProt Q8TDR2) | enzyme activity, inhibitor |  | 23.5 nM | remaining activity | 98% |
| Cn1c2c(c3ccc(Cl)c(Cl)c31)C(C#N)C1(CCNCC1)NC2=O (racemic) | ACVR2A | thermal stability, DSF |  | 10 µM | ΔTm | 0 °C |
| O=C(Cc1cc(Cl)cc(Cl)c1)N1CCCC(c2nc3cc(F)ccc3[nH]2)C1 (centres unmarked) | Methionyl-tRNA synthetase, putative | thermal stability, DSF |  | 100 µM | ΔTm | 8 °C |
| Nc1ncnc2occ(-c3ccc(NC(=O)Nc4cc(C(F)(F)F)ccc4F)cc3)c12 | CDKL3 | cell-free assay |  | 20 µM | remaining signal | 0.8% |
| Oc1ccc(-c2nc(-c3ccncc3)c(-c3ccc(F)cc3)[nH]2)cc1 | PHIP, BD2 (Homo sapiens, UniProt Q8WWQ0) | thermal stability, DSF |  | 10 µM | ΔTm | 0.27 °C |
| N#Cc1ccc(/C=C/CN(CC[C@H](N)C(=O)O)C[C@H]2O[C@@H](n3cnc4c(N)ncnc43)[C@H](O)[C@@H]2O)cc1 | Histone-lysine N-methyltransferase SETD2 (SETD2, Homo sapiens, UniProt Q9BYW2) | enzyme activity, inhibitor |  | 1 µM | activity vs control | 108% |
| O=c1c(-c2cc(O)c(O)c(O)c2)coc2cc(O)c(O)c(O)c12 | Histone-lysine N-methyltransferase SETD7 (SETD7, Homo sapiens, UniProt Q8WTS6) | cell-free assay |  | 10 µM | inhibition | 34% |
| Cc1cc2c(cc1N1C(=O)c3cccc4c(Cl)ccc(c34)C1=O)n(C)c(=O)n2C | PHIP (Homo sapiens, UniProt Q8WWQ0) | thermal stability, DSF |  | 10 µM | ΔTm | -2.4 °C |
| Cc1ccc(NC(=O)c2ccc(C)c(C(F)(F)F)c2)cc1C#Cc1nn(C2CCC(O)CC2)c2ncnc(N)c12 (centres unmarked) | Phosphatidylinositol 5-phosphate 4-kinase type-2 alpha (PIP4K2A, Homo sapiens, UniProt P48426) | cell-free assay, inhibitor |  | 10 µM | remaining signal | 100% |
| C[S+]([O-])c1ccc(-c2nc(-c3ccncc3)c(-c3ccc(F)cc3)[nH]2)cc1 (centres unmarked) | BRD9 | thermal stability, DSF |  | 10 µM | ΔTm | -0.33 °C |
| CSc1ccc2c(c1)N(CCC1CCCCN1C)c1ccccc1S2 (centres unmarked) | SLC10A2 | transporter uptake, inhibitor, radiometric |  | 1 mM | inhibition | 97.1% |
